# An excerpt weighted towards active compounds, which were near 0.55% of everything screened.
# OXTR potentiate: potentiators of human oxytocin receptor. activation, % at 3 µM. P30559. AID 2445. 320,000 compounds, 0.061% hits. CHO-OTR cells, Fluo-8 calcium fluorescence, potentiator mode; 0% = oxytocin EC15, 100% = EC100;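 active = activation above that plate's cutoff, the mean activation of tested compounds plus 3 SD, cut at about 6.6% in these data, passing the limit was not always enough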;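 also: 100% uses oxytocin at 75 nM as the full agonist control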
#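 Material: human OTR in CHO cells. Compound: 3.0 µM, one dose. Timing: compound 6 min at room temperature before oxytocin, 100 s read. Evaluation: % activation of max/min ratio relative to oxytocin controls. Replication: single well per compound, singlicate. Signal: Fluo-8 calcium dye fluorescence.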
# V1aR counter: counter-screen for oxytocin receptor agonists: human V1a receptor agonists; P37288; CHO-V1R cells, Fluo-8 calcium fluorescence, agonist mode; 0% DMSO, 100% 3 nM vasopressin; activation, % at 3 µM; 320,000 compounds, 0.25% hits; AID 2797;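 active = activation above the mean activation of all tested compounds plus 3 SD, per screening run, cut at about 20% in these data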;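 also: signal is peak over basal fluorescence ratio across a 100 second FLIPR read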
# Target sequence (P37288 whole entry, looked up): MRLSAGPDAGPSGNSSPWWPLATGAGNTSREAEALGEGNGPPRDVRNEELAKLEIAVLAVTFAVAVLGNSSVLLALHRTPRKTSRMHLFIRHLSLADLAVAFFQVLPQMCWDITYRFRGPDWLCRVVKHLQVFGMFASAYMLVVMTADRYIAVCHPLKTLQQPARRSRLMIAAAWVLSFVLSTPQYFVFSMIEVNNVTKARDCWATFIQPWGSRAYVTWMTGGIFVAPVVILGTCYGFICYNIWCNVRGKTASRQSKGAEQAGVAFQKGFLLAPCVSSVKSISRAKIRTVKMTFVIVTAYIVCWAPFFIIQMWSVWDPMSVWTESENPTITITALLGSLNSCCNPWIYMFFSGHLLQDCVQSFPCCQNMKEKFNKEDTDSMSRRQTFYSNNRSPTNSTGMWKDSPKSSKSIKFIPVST
# OXTR agonist: activates the human oxytocin receptor; P30559; CHO-OTR cells, Fluo-8 calcium fluorescence; normalized: DMSO 0%, oxytocin 100%; activation, % at 3 µM; 320,000 compounds, 0.32% hits;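 active = activation above the mean of all tested compounds plus 3 SD, cutoff set per screening run, cut at about 20% in these data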;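 also: peak over basal fluorescence ratio from a 100 s FLIPR kinetic read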
# TRPN1 ag: zebrafish TRPN1 (NompC) channel agonism. HEK293 zebrafish TRPN1-YFP, Fluo-8 calcium fluorescence; 100% = response to 87 µM carbachol. activation, % at 3 µM. 220,000 compounds, 0.18% hits. AID 1424;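 active = activation above its plate's cutoff, the mean activation of test wells on that plate plus 3 SD, cut at about 19% in these data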;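 also: 0% = DMSO alone and 100% = 87 µM carbachol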
#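 System: zebrafish TRPN1-YFP in HEK293 cells / Dosing: 3 µM single point / Timing: dye loading 1 h at 37 °C, then 30 min room temperature / Signal: Fluo-8 calcium fluorescence, excitation 470-495 nm, emission 515-575 nm / Read-out basis: percent activation from peak over basal fluorescence ratio, control-normalized / Control set: high carbachol 87 µM, low DMSO alone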
# TRPML3 ag: human mucolipin-3 channel agonism | HEK293 TRPML3-YFP, Fluo-8 calcium fluorescence; 100% = the carbachol control signal | activation, % at 3 µM | 220,000 compounds, 0.29% hits;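 active = activation above its plate's cutoff, the mean activation of the plate's test wells plus 3 SD, cut at about 12% in these data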;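 also: 0% = DMSO only wells and 100% = carbachol wells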
#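 Material: TRPML3-YFP stable HEK293 cells | Dosing: One concentration, 3 µM nominal, 0.3% DMSO | Timing: 125 s total fluorescence read per well | Technique: Fluo-8 calcium dye fluorescence, ex 470-495, em 515-575 nm | Measure: Percent activation from peak-to-basal fluorescence ratio, scaled between DMSO and carbachol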
# TRPN1 ag 2: counter-screen for TRPML3 agonists: agonists of zebrafish TRPN1 channel | shares compounds with TRPML3 ag | HEK293 zebrafish TRPN1-YFP, Fluo-8 calcium fluorescence; scaled: carbachol wells 100%, DMSO wells 0% | activation, % at 3 µM | 310 compounds, 10% hits | AID 1525;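 active = mean activation over replicates above a set limit taken from the earlier TRPN1 channel primary screen, cut at about 19% in these data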;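 also: 100% = carbachol and 0% = 0.3% DMSO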
# TRPML3 ag conf: human TRPML3 agonism, confirmation; shares compounds with TRPML3 ag; HEK293 TRPML3-YFP, Fluo-8 calcium fluorescence; 100% set by carbachol, 0% by DMSO; activation, % at 3 µM; 310 compounds, 80% hits;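 active = activation above a set limit derived from the earlier primary screen, cut at about 12% in these data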
# * marks the source's active call; other numbers are inactive results; nt = not tested or not shown.
SMILES,OXTR potentiate,V1aR counter,OXTR agonist,TRPN1 ag,TRPML3 ag,TRPN1 ag 2,TRPML3 ag conf
Cc1cccc(N(CC(=O)NC2CCCC2)C(=O)c2nsc(Cl)c2Cl)c1C,-8,-1,-2,-2,3,nt,nt
CC1CC(C)(C)N(C(=O)CN2C(=O)c3ccccc3C2=O)c2ccccc21 (stereo unspecified),-15,-1,-2,4,210*,97*,205*
CC12CCC(C(=O)NNC(=O)c3ccc(F)cc3)(OC1=O)C2(C)C (stereo unspecified),-8,0,0,nt,nt,nt,nt
CN1/C(=C/C=C(C#N)C#N)C(C)(C)c2ccccc21,-5,-1,-3,1,1,nt,nt
O=C1C=C(NC2=CC3OC(c4ccccc4)OCC3OC2=O)CCC1 (stereo unspecified),1,1,1,1,30*,1,1
COc1ccc(S(=O)(=O)N2CCCCCC2)cc1N(C)S(=O)(=O)c1ccccc1,-11,4,0,2,70*,2,74*
COc1ccc(/C(N)=N/OC(=O)CN(C)S(=O)(=O)c2ccccc2)cc1,nt,nt,nt,4,106*,2,40*
CC1CCCC(C)N1C(=O)COC(=O)c1ccc([N+](=O)[O-])o1 (stereo unspecified),0,1,2,nt,nt,nt,nt
COc1ccc(OC)c(S(=O)(=O)N2CCCc3ccccc32)c1,-14,0,-3,-1,48*,-1,56*
COc1ccc2c(c1)C(C)=CC(C)(C)N2C(=O)CSc1nnc(-c2ccc(C)cc2)o1,-4,-1,-1,-2,37*,-1,48*
Cc1ccc(-n2nc3c(Cl)nnc(C)c3c2C)cc1,-2,0,-3,-2,13*,-2,0
Cc1ccc(C(=O)CSC2=C(C#N)C(c3ccco3)CC(=O)N2)c(C)c1 (stereo unspecified),-11,53*,52*,18,16*,9,3
COC(=O)c1ccc(Cl)cc1N(Cc1c(F)cccc1Cl)S(C)(=O)=O,-3,-1,-4,4,70*,11,84*
CCc1nnc(NC(=O)COc2ccc(N(C)S(=O)(=O)c3ccc(C)cc3)cc2)s1,nt,nt,nt,1,23*,2,63*
CCCOc1cc(C)c(Cl)cc1S(=O)(=O)N(CC)CC,-9,-2,-2,-2,26*,-2,97*
COc1ccc(S(=O)(=O)Nc2ccc(N3CCOCC3)cc2)cc1,-12,3,2,nt,nt,nt,nt
COC(=O)C1(C(C[N+](=O)[O-])c2ccco2)C(=O)NCC1c1ccccc1 (stereo unspecified),10,1,0,0,17*,2,23*
Cc1cc(C)c(C(=O)c2ccc(C(=O)N(C(C)C)C(C)C)cc2)c(C)c1,-7,-2,-2,-2,18*,4,74*
CC(C)(C)c1ccc(NC(=O)C2=CC=CN3CCS(=O)(=O)N=C23)cc1,-9,2,4,nt,nt,nt,nt
Cc1ccc(S(=O)(=O)N2CCc3ccccc3C2CN2C(=O)c3ccccc3C2=O)cc1 (stereo unspecified),-16,-1,-1,1,22*,-1,13*
COc1ccc(C2C(C(C)=O)=C(C)N=c3s/c(=C\c4cc(C)n(C)c4C)c(=O)n32)c(OC)c1 (stereo unspecified),-24,40*,35*,16,16*,28*,18*
CCOc1cc(Br)c(C=O)cc1OCC,6,0,-1,-3,0,nt,nt
CCC1(c2ccccc2)NC(=O)N(CC(=O)Nc2cccnc2Cl)C1=O (stereo unspecified),-3,2,4,nt,nt,nt,nt
Cc1ccc(NC(=O)c2cnc(N3CCN(c4ccccn4)CC3)c3ccccc23)c(Br)c1,-11,11,-1,3,25*,4,48*
CCOc1ccccc1OCC(=O)Nc1ccc(OC)c(S(=O)(=O)N2CCCCC2)c1,-8,1,0,nt,nt,nt,nt
SMILES,OXTR potentiate,V1aR counter,OXTR agonist,TRPN1 ag,TRPML3 ag,TRPN1 ag 2,TRPML3 ag conf
CCOc1ccccc1N(CC(=O)NC1CCCCC1)C(=O)c1nsc(Cl)c1Cl,-1,-2,-1,-2,43*,-1,36*
CCOC(=O)c1ccccc1NC(=O)[C@@H]1CCCN1C(=O)OC(C)(C)C,0,-1,-2,nt,nt,nt,nt
COc1ccc(CCNC(=O)COc2ccc(N(C)S(=O)(=O)c3ccc(Cl)cc3)cc2)cc1,nt,nt,nt,2,44*,3,41*
Cc1cc(N2CCOCC2)nc(NCc2ccccc2)n1,-12,10,16,14,16*,21*,15*
COc1ccc(C(=O)/C=C2\Sc3ccccc3N2C)cc1,-5,-1,-1,-2,-1,nt,nt
CCOc1ccc(-n2cnnn2)cc1S(=O)(=O)Nc1c(C)cccc1C,-4,1,0,1,18*,0,0
Cc1ccc(-n2nc3c(N4CCN(c5ccccc5)CC4)nnc(C)c3c2C)cc1,nt,nt,nt,0,-1,nt,nt
CCc1ccc(S(=O)(=O)Nc2ccc(O)c3c(=O)cc(-c4ccccc4Cl)oc23)cc1,-12,-2,-2,nt,nt,nt,nt
N#C/C(=C\c1ccc(N2CCCCC2)o1)C(N)=O,-2,7,3,4,4,nt,nt
O=C(CN(C(=O)c1csnn1)c1ccc(Cl)cc1)NCc1ccc2c(c1)OCO2,-11,5,3,nt,nt,nt,nt
COc1nccnc1NS(=O)(=O)c1ccc(N=Cc2c(C)[nH]n(-c3ccc(Cl)cc3)c2=O)cc1,-5,0,0,1,0,nt,nt
Cc1nc(NC(=O)c2ccccc2O)sc1C,-6,1,1,nt,nt,nt,nt
CC1(C)Cc2cccc(Oc3ccc(S(=O)(=O)N4CCCCC4)cn3)c2O1,-14,-1,-2,-2,20*,-1,30*
CCOC(=O)c1ccc2c(c1)N(CC)/C(=C\C=C1/SC(=S)N(CC)C1=O)N2CC,nt,nt,nt,0,0,nt,nt
Cc1ccc(Cl)cc1NC(=O)CN1C(=O)NC(C)(C2CC2)C1=O (stereo unspecified),-3,1,1,nt,nt,nt,nt
O=C(COc1ccc(/C=N/NC(=O)c2ccccc2)cc1)Nc1ccc([N+](=O)[O-])cc1,-8,0,0,4,0,nt,nt
CC(=O)n1cc([C@H]2C=C(C(=O)NCc3ccccc3)O[C@@H](OCc3ccc(CO)cc3)C2)c2ccccc21,-14,1,2,1,0,nt,nt
Cc1cc(C(=O)N2CCCC(N3CCN(c4cccc(C(F)(F)F)c4)CC3)C2)c(C)o1 (stereo unspecified),-2,-1,-3,nt,nt,nt,nt

# Screening data deposited in PubChem by The Scripps Research Institute Molecular Screening Center.
